Assay outcomes from PubChem.
Only some compounds are listed: those with a hit (about 1.3% of all), similar ones and a draw of the others.
H9c2 TAG inh = reduces triacylglycerol accumulation in H9c2 cells; inhibition, % at 12.5 µM; 0.66% of 230,000 active; AID 651582; Nile Red lipid (TAG) fluorescence; cells loaded with 200 µM oleic acid;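 active means pattern-corrected inhibition of lipid staining of at least 50% with the nuclear-stain viability signal not falling by more than 50%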;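 further: 0% = DMSO wells and 100% = triacsin C control wells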
PERK inh = inhibitors of human PERK kinase; inhibition, % at 5.6 µM; 0.17% of 220,000 active; CHO PERK-DD fusion, SEAP luminescence translation reporter; AID 1416;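 active means inhibition above the mean inhibition of all tested compounds plus 3 SD, set separately per screening campaign, cut at about 2.9% in these data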;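 further: PERK kinase domain activated by AP20187 dimerizer at 100 nM; 0% = DMSO with dimerizer and 100% = rapamycin at 8.4 µM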
PKD1 inh = PKD1 (human) kinase inhibition; Q15139; PKD1 kinase fluorescence polarization assay; inhibition, % (test concentration not listed); 0.056% of 200,000 active; in the data active means inhibition above about 50%
Rad51 HR inh = blocks human Rad51 in homologous recombination | hRad51 DNA strand exchange, fluorescence dequenching | Q06609 | 0.085% of 200,000 active | inhibition, % at 10 µM;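 active means inhibition above 40% at the single screening dose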;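 further: 0% = DMSO control wells and 100% = blanks with heterologous ssDNA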
Target sequence (Q06609 whole entry, looked up): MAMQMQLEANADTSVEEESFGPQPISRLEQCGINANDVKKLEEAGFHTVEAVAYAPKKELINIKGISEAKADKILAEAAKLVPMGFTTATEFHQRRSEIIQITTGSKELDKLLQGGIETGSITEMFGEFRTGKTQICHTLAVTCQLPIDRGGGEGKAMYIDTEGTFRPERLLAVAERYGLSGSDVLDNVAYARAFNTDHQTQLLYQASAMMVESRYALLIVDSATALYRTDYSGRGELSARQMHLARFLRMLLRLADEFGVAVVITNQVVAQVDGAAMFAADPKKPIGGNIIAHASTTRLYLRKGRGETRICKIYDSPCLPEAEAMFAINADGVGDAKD
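Material: human Rad51–ssDNA filaments; Probe or stimulus: labelled 47-mer dsDNA for strand exchange; Doses: single 10 µM dose; Incubation: 37 °C 15-min filament assembly, 30-min compound preincubation, 15-min exchange; Technique: FRET fluorescence dequenching, excitation 485 nm, emission 520 nm; Measure: Fluorescence-based percent inhibition, control- and blank-normalised; Benchmarks: plate control and blank wells.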
Hck-Nef inh = human Hck-Nef kinase inhibition; Recombinant Hck-YEEI plus Nef, Z-Lyte FRET kinase assay; inhibition, % at 20 µM; 0.68% of 220,000 active; P08631;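 active means Hck-Nef kinase inhibition above about 50%, limit read from the data; inactive means inhibition below that limit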;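 further: 0% = DMSO with Hck plus Nef and 100% = Hck alone without Nef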
Mdm2 ligase inh = Mdm2 E3 ligase (human) inhibition; cell-based MDM2 ubiquitination luciferase reporter, 2 h; 0 = plate control, 100 = twice control, blank-subtracted; Q00987; 0.11% of 210,000 active; signal enhancement, % at 5 µM;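 active means signal enhancement of 30% or more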;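 further: luminescence tracks abundance of the self-degrading MDM2-luciferase fusion protein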
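Test system: mammalian cells stably expressing self-ubiquitinating, self-degrading MDM2 E3–luciferase fusion; Amount: 2000 cells in each well; Medium: DMEM; Schedule: 4 h settle plus 2 h compound, 37 °C; Technique: SteadyLite luciferase luminescence after 15 min room-temperature reagent incubation; Benchmarks: plate control and blank wells.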
Numbers without * were called inactive; ! = not active in a repeat.

Screening CCCCNC(=O)c1cc2c(=O)n3cccc(C)c3nc2n(Cc2ccccc2)c1=N returned PERK inh -1, PKD1 inh -10, Rad51 HR inh -2, Hck-Nef inh 10 and Mdm2 ligase inh -14.
Screening COc1cccc(NC(=O)c2cc(-c3cccnc3)nc3c(Cl)cccc23)c1 returned PERK inh 0, PKD1 inh 6, Rad51 HR inh 45*, Hck-Nef inh 3 and Mdm2 ligase inh -10.
Screening CCCCOC(=O)C1C2C=C[C@]3(CN(CCCOC)C(=O)[C@H]13)O2 (stereo partly specified) returned H9c2 TAG inh -7, PERK inh 3.4*, PKD1 inh -9, Rad51 HR inh -17, Hck-Nef inh 0 and Mdm2 ligase inh -24.
Screening O=S(=O)(Nc1nc2ccccc2nc1Nc1ccc2c(c1)OCO2)c1ccc(F)cc1 returned PERK inh 0, PKD1 inh 8, Rad51 HR inh -9, Hck-Nef inh 2 and Mdm2 ligase inh -12.
`Cc1c[nH]c(=O)c([N+](=O)[O-])c1` gave H9c2 TAG inh 1, PERK inh 3.8*, Hck-Nef inh -3 and Mdm2 ligase inh -12.
Screening Cc1cc(=O)[nH]c(/N=C(\N)Nc2ccc(SC(F)F)cc2)n1 returned H9c2 TAG inh -29, PERK inh 1, PKD1 inh -5, Rad51 HR inh 14, Hck-Nef inh 20 and Mdm2 ligase inh -11.
O=C(CSc1nc(=O)n2ccccc2n1)N1CCN(c2ccccc2)CC1 was read as H9c2 TAG inh 12.
`COC(=O)c1nc(N)sc1-c1ccc(Cl)cc1` gave H9c2 TAG inh 8, PERK inh 0, PKD1 inh 1, Rad51 HR inh -2, Hck-Nef inh 18 and Mdm2 ligase inh -11.
CCCOC(=O)c1ccc(O)c(OC)c1 was read as H9c2 TAG inh 9, PERK inh 0, PKD1 inh -4, Rad51 HR inh -6, Hck-Nef inh 13 and Mdm2 ligase inh 45*.
`CCOC(=O)c1cc2c(=O)n3cccc(C)c3nc2n(C)c1=N` gave PERK inh 0, PKD1 inh -13, Hck-Nef inh 148* and Mdm2 ligase inh -7.
`CC(C)CC(=O)Nc1ccc2ccccc2c1` gave H9c2 TAG inh -13, PERK inh 3.2*!, PKD1 inh -6, Rad51 HR inh 3, Hck-Nef inh 8 and Mdm2 ligase inh -2.
For Cn1ncc2c(O/N=C(\N)c3ccc(C(C)(C)C)cc3)ncnc21 the results were H9c2 TAG inh 86*, PERK inh 0, Hck-Nef inh 31 and Mdm2 ligase inh -33.
Screening COc1ccc(CC(=O)Nc2ccc(S(=O)(=O)N3CCN(C)CC3)cc2)cc1 returned H9c2 TAG inh -3.
For CCOC(=O)c1cc(C(=O)OCC)c2ccccn2c1=O the results were H9c2 TAG inh 2, PERK inh 0, PKD1 inh 4, Rad51 HR inh -12, Hck-Nef inh 95* and Mdm2 ligase inh -15.
Screening Cc1cc(CNC[C@H]2O[C@@H](n3cnc4c(N)ncnc43)[C@H](O)[C@@H]2O)no1 returned H9c2 TAG inh 3.
Screening COC(=O)c1ccc(COC(=O)CNC(=O)c2ccc(C)s2)cc1 returned H9c2 TAG inh 12.
C=CCn1c(CSc2nc3ccccc3s2)nnc1SCC(=O)NCc1ccccc1 was read as PERK inh 0, PKD1 inh -1, Rad51 HR inh 11, Hck-Nef inh -16 and Mdm2 ligase inh 6.
For CN(Cc1ccccc1)CC1C2CCC(C2)C1O (stereo unspecified) the results were H9c2 TAG inh 16.
For CC(=O)Nc1ccc(NC(=O)Nc2cc(C)cc(C)c2)cc1 the results were H9c2 TAG inh 21, PERK inh 3.6*, Rad51 HR inh 17, Hck-Nef inh -20 and Mdm2 ligase inh 0.
`COc1ccc(CC(=O)Nc2ccc(N(C)C)c3ccccc23)cc1` gave H9c2 TAG inh 14.
Screening COc1ccc(CNC(=O)Nc2nc(C(N)c3ccccc3)cs2)cc1 (stereo unspecified) returned H9c2 TAG inh -3.
`Cc1ccc(NC(=O)/C(=C\c2ccccc2)NC(=O)/C=C/c2ccccc2)cc1` gave H9c2 TAG inh 7, PERK inh 0, PKD1 inh 2, Rad51 HR inh -3, Hck-Nef inh 1 and Mdm2 ligase inh -3.
For COc1ccc(-c2csc(NC(=O)CSc3nc(C)cs3)n2)cc1 the results were PERK inh 3.6*, PKD1 inh -1, Rad51 HR inh -2, Hck-Nef inh 6 and Mdm2 ligase inh 1.
Screening CC(C)Oc1ccc(/C=N/NC(=O)C(CSCc2ccccc2)NC(=O)c2ccc([N+](=O)[O-])cc2)cc1 (stereo unspecified) returned H9c2 TAG inh 54*, PERK inh -2, PKD1 inh 2, Rad51 HR inh -1, Hck-Nef inh -6 and Mdm2 ligase inh 4.
CCOC(=O)c1c(C)[nH]c(C(=O)COC(=O)/C=C/c2ccc(OCC#N)c(OC)c2)c1C was read as H9c2 TAG inh -1, PERK inh 1, PKD1 inh -2, Rad51 HR inh -12, Hck-Nef inh 15 and Mdm2 ligase inh -6.
C#CCOCCOCCOCCNc1nc(N2CCN(C(=O)CCCCCCCCCCNC(=O)[C@H](CCCCN)n3cc(C[C@@H](C)CC)nn3)CC2)nc(N2CCN(C(=O)CCCCCCCCCCNC(=O)[C@H](CCCCN)n3cc(C[C@@H](C)CC)nn3)CC2)n1 was read as H9c2 TAG inh 88*.
For COC(=O)c1ccc(Cl)c(NC(=O)NC23CC4CC(CC(C4)C2)C3)c1 the results were H9c2 TAG inh 70*, PERK inh 0, PKD1 inh -9, Rad51 HR inh -6, Hck-Nef inh -14 and Mdm2 ligase inh -2.
`COc1ccccc1NC(=O)c1ccc2c(c1)C(=O)N(Cc1ccco1)C2=O` gave H9c2 TAG inh 18.
CCOC(=O)c1c(CSC(=N)N)n(-c2ccc(C)cc2)c2cc(Br)c(OC(C)=O)cc12 was read as H9c2 TAG inh 74*, PERK inh 0, PKD1 inh -10, Rad51 HR inh 0, Hck-Nef inh 0 and Mdm2 ligase inh -7.
For CCOCC(=O)Nc1cc(Cl)c(OC)cc1OC the results were PERK inh 0, PKD1 inh 0, Rad51 HR inh -7, Hck-Nef inh 7 and Mdm2 ligase inh -10.
Screening CCN(CC)c1ccc(/C=N\NC(N)=O)cc1 returned PERK inh 0, PKD1 inh -5, Rad51 HR inh -8, Hck-Nef inh 2 and Mdm2 ligase inh -10.
